Measured values taken from ChEMBL document CHEMBL5696442, “Discovery of type II inhibitors of TGFβ-activated kinase 1 (TAK1) and mitogen-activated protein kinase kinase kinase kinase 2 (MAP4K2)” (J Med Chem, 2015).
Active and inactive are the calls of the source. The calls are words filed in the database; no cut-off is given here.

What was measured:
[1] = biological target: RAC-gamma serine/threonine-protein kinase (Homo sapiens) (UniProt Q9Y243); test: Inhibition of AKT3 (unknown origin) at 1 uM by Ambit Kinomescan binding assay relative to control
[2] = biological target: T1, Serine/threonine-protein kinase Chk1 (Homo sapiens) (UniProt O14757); test: Inhibition of CHEK1 (unknown origin) at 1 uM by Ambit Kinomescan binding assay relative to control
T1 sequence (whole entry): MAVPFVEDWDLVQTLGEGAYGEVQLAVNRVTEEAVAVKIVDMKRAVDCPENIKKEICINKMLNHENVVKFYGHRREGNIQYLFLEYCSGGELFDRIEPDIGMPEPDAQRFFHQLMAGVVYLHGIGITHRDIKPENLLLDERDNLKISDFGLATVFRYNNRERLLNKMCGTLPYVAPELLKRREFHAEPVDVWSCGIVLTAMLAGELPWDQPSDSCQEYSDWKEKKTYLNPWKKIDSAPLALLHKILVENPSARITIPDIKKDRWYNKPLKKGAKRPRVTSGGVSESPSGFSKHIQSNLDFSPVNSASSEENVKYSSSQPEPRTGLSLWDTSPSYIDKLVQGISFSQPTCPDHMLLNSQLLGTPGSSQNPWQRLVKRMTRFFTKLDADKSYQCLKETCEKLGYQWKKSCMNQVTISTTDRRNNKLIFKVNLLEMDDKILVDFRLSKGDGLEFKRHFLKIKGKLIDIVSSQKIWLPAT

[3] = biological target: Protein kinase C theta type (Homo sapiens) (UniProt Q04759); test: Inhibition of PRKCQ (unknown origin) at 1 uM by Ambit Kinomescan binding assay relative to control
In short: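 In vitro ATP-site competition binding assay against a panel of over 420 kinases (KinomeScan), with compound tested at 10 or 1 μM.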

[4] = biological target: Serine/threonine-protein kinase SIK3 (Homo sapiens) (UniProt Q9Y2K2); test: Inhibition of QSK (unknown origin) at 1 uM by Ambit Kinomescan binding assay relative to control
[5] = biological target: Receptor-interacting serine/threonine-protein kinase 1 (Homo sapiens) (UniProt Q13546); test: Inhibition of RIPK1 (unknown origin) at 1 uM by Ambit Kinomescan binding assay relative to control
[6] = biological target: Serine/threonine-protein kinase 32C (Homo sapiens) (UniProt Q86UX6); test: Inhibition of YANK3 Lys2 labeling site in human A-375 cells at 0.05 uM by KiNativ Profiling analysis relative to control; assay type: cell-based
[7] = biological target: Cyclin-dependent kinase-like 3 (Homo sapiens) (UniProt Q8IVW4); test: Inhibition of CDKL3 (unknown origin) at 1 uM by Ambit Kinomescan binding assay relative to control; values are per cent of control
[8] = biological target: Ephrin type-A receptor 6 (Homo sapiens) (UniProt Q9UF33); test: Inhibition of EPHA6 (unknown origin) at 1 uM by Ambit Kinomescan binding assay relative to control; values are per cent of control
[9] = system: Tyrosine-protein kinase ABL1 (Homo sapiens), P00519 [F317L]; test: Inhibition of phosphorylated ABL1 F317L mutant (unknown origin) at 1 uM by Ambit Kinomescan binding assay relative to control; values are per cent of control
[10] = system: Tyrosine-protein kinase ABL1 (Homo sapiens), P00519 [F317I]; test: Inhibition of phosphorylated ABL1 F317I mutant (unknown origin) at 1 uM by Ambit Kinomescan binding assay relative to control; values are per cent of control
[11] = biological target: Serine/threonine-protein kinase B-raf (Homo sapiens, UniProt P15056); test: Inhibition of BRAF (unknown origin) at 10 uM by Ambit Kinomescan binding assay relative to control
[12] = biological target: Tyrosine-protein kinase BTK (Homo sapiens) (UniProt Q06187); test: Inhibition of BTK (unknown origin) at 10 uM by Ambit Kinomescan binding assay
[13] = biological target: Calcium/calmodulin-dependent protein kinase kinase 1 (Homo sapiens) (UniProt Q8N5S9); test: Inhibition of CAMKK1 (unknown origin) at 10 uM by Ambit Kinomescan binding assay
[14] = biological target: Casein kinase II subunit alpha' (Homo sapiens) (UniProt P19784); test: Inhibition of CSNK2A2 (unknown origin) at 10 uM by Ambit Kinomescan binding assay
[15] = system: Mast/stem cell growth factor receptor Kit (Homo sapiens), P10721 [V559D]; test: Inhibition of KIT V559D mutant (unknown origin) at 10 uM by Ambit Kinomescan binding assay relative to control
[16] = biological target: AMPK alpha1/alpha2 (Homo sapiens) (UniProt P54646+Q13131); test: Inhibition of AMPK alpha 1/2 K1 labeling site in human Huh-7 cells at 10 uM by KiNativ Profiling analysis relative to control; assay type: cell-based
[17] = biological target: Tyrosine-protein kinase ABL (Homo sapiens) (UniProt P00519+P42684); test: Inhibition of ABL1/2 K1 labeling site in human Huh-7 cells at 1 uM by KiNativ Profiling analysis relative to control; assay type: cell-based
[18] = biological target: Cyclin-dependent kinase 6 (Homo sapiens) (UniProt Q00534); test: Inhibition of CDK6 Lys2 labeling site in human Huh-7 cell lysate at 1 uM by KiNativ Profiling analysis relative to control; assay type: subcellular
[19] = biological target: Serine/threonine-protein kinase 25 (Homo sapiens) (UniProt O00506); test: Inhibition of YSK1 Lys2 labeling site in human Huh-7 cell lysate at 1 uM by KiNativ Profiling analysis relative to control; assay type: subcellular
[20] = biological target: Phosphatidylinositol 4-kinase beta (Homo sapiens) (UniProt Q9UBF8); test: Inhibition of PI4KB ATP labeling site harbouring VPHTQAVVLNSKDKAPYLIYVEVLECENFDTTSVPAR in human Huh-7 cell lysate at 1 uM by KiNativ Profiling analysis relative to control; assay type: subcellular
[21] = biological target: Ribosomal protein S6 kinase alpha-1 (Homo sapiens) (UniProt Q15418); test: Inhibition of RSK1 domain2 ACT labeling site in human Huh-7 cell lysate at 1 uM by KiNativ Profiling analysis relative to control; assay type: subcellular
[22] = biological target: Calcium/calmodulin-dependent protein kinase type II subunit delta (Homo sapiens) (UniProt Q13557); test: Inhibition of CaMK2d Lys1 labeling site harbouring IPTGQEYAAKIINTKK in human Huh-7 cells at 1 uM by KiNativ Profiling analysis relative to control; assay type: cell-based
[23] = biological target: Calcium/calmodulin-dependent protein kinase type II subunit gamma (Homo sapiens) (UniProt Q13555); test: Inhibition of CaMK2g Lys1 labeling site harbouring KTSTQEYAAKIINTK in human Huh-7 cells at 1 uM by KiNativ Profiling analysis relative to control; assay type: cell-based
[24] = biological target: STE20/SPS1-related proline-alanine-rich protein kinase (Homo sapiens) (UniProt Q9UEW8); test: Inhibition of STLK3 Lys2 labeling site in human Huh-7 cells at 1 uM by KiNativ Profiling analysis relative to control; assay type: cell-based

Chain of Serine/threonine-protein kinase B-raf (P15056 whole entry): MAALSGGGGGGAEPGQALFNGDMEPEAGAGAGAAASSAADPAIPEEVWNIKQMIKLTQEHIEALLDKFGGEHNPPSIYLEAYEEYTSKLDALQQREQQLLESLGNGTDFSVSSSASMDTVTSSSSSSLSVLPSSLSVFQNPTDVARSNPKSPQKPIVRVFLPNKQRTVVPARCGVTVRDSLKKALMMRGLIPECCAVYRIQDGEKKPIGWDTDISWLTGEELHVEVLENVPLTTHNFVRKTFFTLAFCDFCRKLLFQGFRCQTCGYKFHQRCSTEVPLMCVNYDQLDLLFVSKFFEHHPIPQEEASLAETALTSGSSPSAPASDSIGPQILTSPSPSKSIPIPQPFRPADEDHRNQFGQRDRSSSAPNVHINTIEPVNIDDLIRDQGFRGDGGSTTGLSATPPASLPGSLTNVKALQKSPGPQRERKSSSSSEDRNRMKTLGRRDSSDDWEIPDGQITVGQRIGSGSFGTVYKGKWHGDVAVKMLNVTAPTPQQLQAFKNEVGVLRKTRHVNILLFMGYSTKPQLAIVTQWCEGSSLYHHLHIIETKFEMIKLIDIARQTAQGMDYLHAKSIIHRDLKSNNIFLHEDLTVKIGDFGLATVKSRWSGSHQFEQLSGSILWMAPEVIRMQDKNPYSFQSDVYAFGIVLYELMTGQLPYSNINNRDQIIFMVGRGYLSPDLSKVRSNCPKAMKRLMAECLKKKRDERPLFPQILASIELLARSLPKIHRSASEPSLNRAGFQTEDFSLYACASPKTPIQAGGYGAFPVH
Chain of Calcium/calmodulin-dependent protein kinase type II subunit delta (Homo sapiens) (Q13557 whole entry): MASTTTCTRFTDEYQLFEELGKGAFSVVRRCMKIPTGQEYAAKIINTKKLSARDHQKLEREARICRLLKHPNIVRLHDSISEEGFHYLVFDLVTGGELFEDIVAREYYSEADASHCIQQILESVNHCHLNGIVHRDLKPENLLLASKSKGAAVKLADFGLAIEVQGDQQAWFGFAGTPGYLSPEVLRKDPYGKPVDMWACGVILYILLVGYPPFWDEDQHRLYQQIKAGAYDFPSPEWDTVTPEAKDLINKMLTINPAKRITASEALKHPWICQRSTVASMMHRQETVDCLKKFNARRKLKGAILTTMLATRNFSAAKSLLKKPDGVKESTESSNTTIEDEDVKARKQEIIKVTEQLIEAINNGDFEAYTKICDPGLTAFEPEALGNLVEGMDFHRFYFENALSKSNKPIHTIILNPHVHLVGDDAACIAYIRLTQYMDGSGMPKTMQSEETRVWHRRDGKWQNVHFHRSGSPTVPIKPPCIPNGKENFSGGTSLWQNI
Chain of AMPK alpha1/alpha2 (Homo sapiens) (P54646 whole entry, looked up): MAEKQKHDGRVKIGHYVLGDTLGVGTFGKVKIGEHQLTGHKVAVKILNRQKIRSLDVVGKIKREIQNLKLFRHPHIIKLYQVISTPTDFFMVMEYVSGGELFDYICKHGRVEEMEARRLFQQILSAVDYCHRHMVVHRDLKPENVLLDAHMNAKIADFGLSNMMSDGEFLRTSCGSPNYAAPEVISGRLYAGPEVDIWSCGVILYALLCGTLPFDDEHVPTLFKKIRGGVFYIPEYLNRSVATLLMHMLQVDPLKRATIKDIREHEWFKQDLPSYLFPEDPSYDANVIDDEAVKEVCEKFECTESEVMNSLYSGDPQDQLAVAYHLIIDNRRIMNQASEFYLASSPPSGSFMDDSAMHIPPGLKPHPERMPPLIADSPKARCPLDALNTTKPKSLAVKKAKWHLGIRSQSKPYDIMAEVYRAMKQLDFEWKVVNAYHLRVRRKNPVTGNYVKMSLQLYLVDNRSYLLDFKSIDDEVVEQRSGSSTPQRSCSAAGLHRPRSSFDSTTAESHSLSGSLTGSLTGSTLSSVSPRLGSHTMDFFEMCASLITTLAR
Chain of AMPK alpha1/alpha2 (Homo sapiens) (Q13131 whole entry, looked up): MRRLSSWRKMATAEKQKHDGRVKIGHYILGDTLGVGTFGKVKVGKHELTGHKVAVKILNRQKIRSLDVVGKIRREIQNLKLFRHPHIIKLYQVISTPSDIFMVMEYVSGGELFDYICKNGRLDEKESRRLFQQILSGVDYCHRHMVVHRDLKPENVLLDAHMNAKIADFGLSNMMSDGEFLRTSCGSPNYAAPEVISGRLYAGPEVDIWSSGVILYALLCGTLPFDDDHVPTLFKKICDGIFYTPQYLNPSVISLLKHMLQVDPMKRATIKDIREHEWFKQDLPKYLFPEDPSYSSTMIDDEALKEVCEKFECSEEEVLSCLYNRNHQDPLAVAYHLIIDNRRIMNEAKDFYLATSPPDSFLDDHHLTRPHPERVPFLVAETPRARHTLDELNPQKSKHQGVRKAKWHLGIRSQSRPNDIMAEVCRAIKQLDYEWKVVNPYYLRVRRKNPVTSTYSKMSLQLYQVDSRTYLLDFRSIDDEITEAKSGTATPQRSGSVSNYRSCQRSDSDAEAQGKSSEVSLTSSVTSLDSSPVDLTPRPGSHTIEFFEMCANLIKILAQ
Chain of Cyclin-dependent kinase-like 3 (Homo sapiens) (Q8IVW4 whole entry, looked up): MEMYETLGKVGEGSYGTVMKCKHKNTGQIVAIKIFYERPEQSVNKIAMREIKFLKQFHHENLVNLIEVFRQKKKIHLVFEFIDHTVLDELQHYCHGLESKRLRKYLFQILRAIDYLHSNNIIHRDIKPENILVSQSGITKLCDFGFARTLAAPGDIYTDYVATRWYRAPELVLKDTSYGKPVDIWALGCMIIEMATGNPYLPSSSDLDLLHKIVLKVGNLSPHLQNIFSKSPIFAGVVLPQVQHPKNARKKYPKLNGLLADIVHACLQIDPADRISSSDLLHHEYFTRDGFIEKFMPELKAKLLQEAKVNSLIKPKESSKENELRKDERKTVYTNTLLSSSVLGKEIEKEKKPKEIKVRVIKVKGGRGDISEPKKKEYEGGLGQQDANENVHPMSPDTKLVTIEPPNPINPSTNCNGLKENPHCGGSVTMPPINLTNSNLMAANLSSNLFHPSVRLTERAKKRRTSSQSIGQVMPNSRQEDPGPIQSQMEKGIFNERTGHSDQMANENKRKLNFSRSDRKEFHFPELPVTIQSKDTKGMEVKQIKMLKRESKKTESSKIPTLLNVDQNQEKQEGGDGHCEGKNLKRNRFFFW
Chain of Serine/threonine-protein kinase SIK3 (Homo sapiens) (Q9Y2K2 whole entry, looked up): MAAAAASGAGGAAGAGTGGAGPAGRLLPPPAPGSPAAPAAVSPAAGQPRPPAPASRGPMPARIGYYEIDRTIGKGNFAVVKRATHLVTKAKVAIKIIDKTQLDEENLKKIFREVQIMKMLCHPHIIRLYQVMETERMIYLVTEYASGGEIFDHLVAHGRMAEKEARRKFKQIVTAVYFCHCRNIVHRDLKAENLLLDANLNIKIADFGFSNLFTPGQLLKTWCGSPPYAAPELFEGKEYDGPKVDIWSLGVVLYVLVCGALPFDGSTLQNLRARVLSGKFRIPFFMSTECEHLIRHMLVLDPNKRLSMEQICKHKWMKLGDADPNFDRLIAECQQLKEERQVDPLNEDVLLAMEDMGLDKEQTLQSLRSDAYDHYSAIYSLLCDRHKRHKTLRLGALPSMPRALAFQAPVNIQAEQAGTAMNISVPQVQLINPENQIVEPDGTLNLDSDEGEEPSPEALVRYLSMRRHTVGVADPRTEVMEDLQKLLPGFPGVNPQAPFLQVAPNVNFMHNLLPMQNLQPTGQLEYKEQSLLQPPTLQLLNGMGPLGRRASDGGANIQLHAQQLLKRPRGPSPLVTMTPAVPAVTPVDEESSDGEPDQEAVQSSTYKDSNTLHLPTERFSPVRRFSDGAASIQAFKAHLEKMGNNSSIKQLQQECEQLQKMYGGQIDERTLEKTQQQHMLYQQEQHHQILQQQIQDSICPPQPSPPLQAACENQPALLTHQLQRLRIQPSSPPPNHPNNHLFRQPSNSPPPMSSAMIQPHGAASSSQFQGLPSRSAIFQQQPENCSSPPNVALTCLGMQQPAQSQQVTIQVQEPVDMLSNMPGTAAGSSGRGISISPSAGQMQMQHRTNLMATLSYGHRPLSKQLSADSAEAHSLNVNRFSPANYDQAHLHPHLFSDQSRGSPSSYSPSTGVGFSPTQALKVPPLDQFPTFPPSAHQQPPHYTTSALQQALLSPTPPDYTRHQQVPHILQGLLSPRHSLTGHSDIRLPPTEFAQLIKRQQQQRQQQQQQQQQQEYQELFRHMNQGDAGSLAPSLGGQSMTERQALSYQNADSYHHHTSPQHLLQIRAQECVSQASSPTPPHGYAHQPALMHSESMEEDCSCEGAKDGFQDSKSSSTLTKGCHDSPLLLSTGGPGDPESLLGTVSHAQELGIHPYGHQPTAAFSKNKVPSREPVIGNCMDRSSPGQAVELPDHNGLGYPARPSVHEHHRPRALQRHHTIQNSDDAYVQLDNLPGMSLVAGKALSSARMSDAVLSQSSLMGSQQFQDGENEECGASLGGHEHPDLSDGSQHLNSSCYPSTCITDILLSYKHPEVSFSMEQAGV
Chain of RAC-gamma serine/threonine-protein kinase (Homo sapiens) (Q9Y243 whole entry): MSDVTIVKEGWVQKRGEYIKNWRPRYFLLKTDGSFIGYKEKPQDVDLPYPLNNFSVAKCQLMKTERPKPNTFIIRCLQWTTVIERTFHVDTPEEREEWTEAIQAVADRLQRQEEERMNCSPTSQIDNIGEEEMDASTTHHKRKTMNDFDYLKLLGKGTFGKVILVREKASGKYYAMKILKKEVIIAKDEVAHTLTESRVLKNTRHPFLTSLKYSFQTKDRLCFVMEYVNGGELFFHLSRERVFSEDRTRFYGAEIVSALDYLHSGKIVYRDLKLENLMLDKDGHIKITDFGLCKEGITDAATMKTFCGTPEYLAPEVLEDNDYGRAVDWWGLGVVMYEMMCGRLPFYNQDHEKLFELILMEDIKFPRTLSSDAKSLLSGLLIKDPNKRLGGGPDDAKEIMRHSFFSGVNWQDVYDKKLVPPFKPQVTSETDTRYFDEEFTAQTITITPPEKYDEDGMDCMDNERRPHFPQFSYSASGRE

With `CCN1CCN(Cc2ccc(NC(=O)c3ccc(C)c(/C=C/c4cnc5[nH]ccc5c4OC)c3)cc2C(F)(F)F)CC1` the inhibition [1] was 100%, the inhibition [2] was 100% and the inhibition [3] was 83%. For the same compound, the inhibition [4] was 100%, the inhibition [5] was 15% and the inhibition [6] was -4.2%. For the same compound, the residual activity [7] was 50%, the residual activity [8] was 29% and the percent of control [9] was 3.4%. The percent of control [10] was 22%.
`CCN1CCN(Cc2ccc(NC(=O)c3ccc(C)c(Oc4ccnc5[nH]ccc45)c3)cc2C(F)(F)F)CC1` was tested, and the inhibition [11] was 9.1%, the inhibition [12] was “inactive” and the inhibition [13] was “inactive”. For the same compound, the inhibition [14] was “inactive”, the inhibition [15] was 0% and the inhibition [16] was 34.6%. For the same compound, the inhibition [17] was 16.4%.
`CNc1cc(Oc2cc(C(=O)Nc3cc(N4CCN(C)CC4)cc(C(F)(F)F)c3)ccc2C)ncn1` was tested, and the inhibition [18] was -1.9%, the inhibition [19] was -0.3% and the inhibition [20] was -1%. The inhibition [21] was 1.9%, the inhibition [22] was 11.6% and the inhibition [23] was 24.3%. For the same compound, the inhibition [24] was 57.3%.
